Hits are enriched below; roughly 4.1% of the tested compounds scored in any of these assays.
SMARCA2 act = activators of SMARCA2 function; MG213 cells, MMTV-luciferase reporter, dexamethasone, overnight; activation, % at 9.1 µM; actives 1% (n = 370,000); AID 652017; in the data active = activation above about 7.8%
Efflux pump inh = antifungal efflux pump inhibition, Nile Red retention. inhibition, % at 10 µM. S. cerevisiae Candida pump triplex. actives 0.44% (n = 330,000);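 active = plate passing quality check with inhibition over a set limit, or well fluorescence over plate mean plus 4 SD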;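 also: Nile Red retained in pooled yeast measured as flow cytometry median fluorescence; higher means more Nile Red kept so more efflux inhibition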
TbMetRS inhib = blocks T. brucei methionyl-tRNA synthetase activity | inhibition, % at 11.9 µM | purified T. brucei MetRS, ATP depletion, Kinase-Glo luminescence | AID 624268 | actives 0.4% (n = 360,000);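 active = inhibition above a per-plate cutoff of the control wells' mean inhibition plus 3 SD, cut at about 5.5% in these data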
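Dosing: 11.9 µM compound single dose, 0.9% DMSO; Assay system: purified T. brucei MetRS enzyme; Measured by: Kinase-Glo luciferase luminescence reporting remaining unconsumed ATP; Schedule: 15 min plus 2 h at 25 °C.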
H9c2 TAG inh = reduces triacylglycerol accumulation in H9c2 cells; Nile Red lipid (TAG) fluorescence; cells loaded with 200 µM oleic acid; inhibition, % at 12.5 µM; actives 0.66% (n = 230,000);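 active = pattern-corrected inhibition of lipid staining of at least 50% with the nuclear-stain viability signal not falling by more than 50%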
AHR act = activators of human aryl hydrocarbon receptor. activation, % at 5 µM. AID 2796. actives 2.5% (n = 320,000). AHR-responsive luciferase reporter cells, luminescence; in the data active = activation above about 47%
Target sequence (P35869 whole entry, looked up): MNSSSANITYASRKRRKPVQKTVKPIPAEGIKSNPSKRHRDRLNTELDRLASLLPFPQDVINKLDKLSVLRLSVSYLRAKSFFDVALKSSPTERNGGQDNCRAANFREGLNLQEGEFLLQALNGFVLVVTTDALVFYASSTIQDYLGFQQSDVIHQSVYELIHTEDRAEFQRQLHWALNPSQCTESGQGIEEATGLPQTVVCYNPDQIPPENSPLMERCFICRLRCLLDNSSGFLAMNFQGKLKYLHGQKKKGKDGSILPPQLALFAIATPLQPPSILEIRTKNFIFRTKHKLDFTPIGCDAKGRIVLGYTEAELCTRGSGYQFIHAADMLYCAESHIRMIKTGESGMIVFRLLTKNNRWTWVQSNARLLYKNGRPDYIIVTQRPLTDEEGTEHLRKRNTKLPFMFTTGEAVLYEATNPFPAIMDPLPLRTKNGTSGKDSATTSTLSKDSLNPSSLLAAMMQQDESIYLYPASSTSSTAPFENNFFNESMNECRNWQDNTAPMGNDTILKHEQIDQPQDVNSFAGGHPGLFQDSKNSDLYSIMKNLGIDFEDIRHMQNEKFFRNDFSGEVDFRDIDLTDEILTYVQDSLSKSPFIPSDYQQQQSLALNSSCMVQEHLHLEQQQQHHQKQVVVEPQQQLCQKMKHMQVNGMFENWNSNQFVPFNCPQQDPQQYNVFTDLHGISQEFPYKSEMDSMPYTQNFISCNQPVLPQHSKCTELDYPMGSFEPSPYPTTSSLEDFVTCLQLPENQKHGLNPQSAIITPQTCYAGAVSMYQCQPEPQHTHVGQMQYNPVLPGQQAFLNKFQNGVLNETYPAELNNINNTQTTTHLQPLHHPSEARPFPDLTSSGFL
AHR act cf = confirmation of human aryl hydrocarbon receptor activators; shares compounds with AHR act; human cells, AHR-responsive luciferase reporter, luminescence; activation, % at 9 µM; actives 87% (n = 2,300); AID 2845; in the data active = activation above about 49%;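 also: HepG2 hepatoma cells carrying a DRE-driven firefly luciferase reporter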
PXR act counter = PXR activation, counter-screen for AHR activators; shares compounds with AHR act; cell-based PXR reporter, luciferase luminescence; activation, % at 11.6 µM; actives 88% (n = 2,300); AID 434939; in the data active = activation above about 11%;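 also: human hepatoma DPX-2 cells expressing full-length human PXR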
Large screens that a line does not name were inactive (follow-up assays come after a bar, where shown).

CCOc1ccc(/C=N/n2cc(-c3ccccc3)[nH]c2=S)cc1	AHR act 84.1 | AHR act cf 107.7
CN(C(=O)c1ccccc1OCC(=O)Nc1ccc(Br)cc1)c1ccccc1	none (no result: Efflux pump inh, TbMetRS inhib, H9c2 TAG inh, AHR act)
CN1CCN(c2ccc(C(=O)c3cn(-c4ccc(F)c(Cl)c4)nn3)cc2)CC1	none
COCc1cc(N2CCN(C(=O)OC(C)(C)C)C[C@@H]2C)ccc1N1CC[C@H](O)C1	none (no result: Efflux pump inh, TbMetRS inhib, H9c2 TAG inh, AHR act)
CC1(C)CC(=O)C(C2C3=C(CC(C)(C)CC3=O)Oc3ccccc32)C(=O)C1 (stereo unspecified)	none
Cc1ccc(-n2cc(C(=O)c3ccc(N4CCN(C)CC4)cc3)nn2)cc1Cl	AHR act 90 | AHR act cf inactive | PXR act counter 15
COc1ccc(-c2nnc(SCC(=O)Nc3cccc4ccccc34)n2Cc2ccco2)cc1	none (no result: Efflux pump inh, TbMetRS inhib, H9c2 TAG inh, AHR act)
Cn1nnnc1N=N/C(=N/Nc1ccccc1)c1ccccc1	H9c2 TAG inh 72
COC(=O)c1cc(-c2cc3ccccc3s2)c(=O)n2c1CCC2	none (no result: Efflux pump inh, TbMetRS inhib, H9c2 TAG inh, AHR act)
O=C(Nc1ccc(Cl)cc1)c1ccc2snnc2c1	AHR act 129 | AHR act cf 103 | PXR act counter 26
Cc1ccc(NC(=O)c2cc3ccccc3oc2=O)cc1S(=O)(=O)N(C)C	none (no result: SMARCA2 act, H9c2 TAG inh)
CCCc1nn(C)c(C(=O)Nc2ccccc2)c1Cl	AHR act 82 (no result: H9c2 TAG inh) | AHR act cf 89 | PXR act counter 13
COc1ccc(S[C@]2(C(=O)N3CCN(c4ncccn4)CC3)CC(=O)N(C(=O)C3CC3)[C@@H]2c2ccc(OC)cc2)cc1	none (no result: Efflux pump inh, TbMetRS inhib, H9c2 TAG inh, AHR act)
Cc1ccccc1-c1nsc(SCC(=O)NCc2ccc3c(c2)OCO3)n1	AHR act 86.5 (no result: H9c2 TAG inh) | AHR act cf inactive | PXR act counter 30.4
C/C(=C\C(=S)Nc1ccccc1)Nc1cccc2ccccc12	AHR act 94 (no result: H9c2 TAG inh) | AHR act cf inactive | PXR act counter 17
FC(F)(F)c1nnc(-c2ccccc2)nc1N1CCCC1	AHR act 85.2 | AHR act cf 130.7 | PXR act counter 51.7
O=[N+]([O-])c1cc(Cl)c(O)c2ncccc12	none (no result: Efflux pump inh, AHR act)
Cc1[nH]c2ccccc2c1C(=O)CSc1ccccc1	AHR act 101 (no result: H9c2 TAG inh) | AHR act cf 93 | PXR act counter 72
CCN(/N=C/C=C/c1ccccc1)c1cc(=O)n(C)c(=O)[nH]1	AHR act 132.1 | AHR act cf inactive | PXR act counter inactive
Cc1c(C(=O)Nc2ccccc2[N+](=O)[O-])csc1-c1ccccc1	AHR act 122 | AHR act cf 63 | PXR act counter 27
Cc1cccc(NN=C2c3ccccc3-c3ccccc32)c1	AHR act 87.7 (no result: H9c2 TAG inh) | AHR act cf 115.4 | PXR act counter 21.6
COC(=O)C(C)(C)ONC(=O)Nc1ccccc1[N+](=O)[O-]	none
Cc1cccc(NC2=C(NCCO)C(=O)c3ccccc3C2=O)c1	AHR act 113 (no result: H9c2 TAG inh) | AHR act cf 77 | PXR act counter 65
C=CCN1C(=O)[C@@H](CC(=O)N2CCN(C(=O)OCC)CC2)[C@]2(C(=O)OC)CCCCC=C12	none (no result: Efflux pump inh, TbMetRS inhib, H9c2 TAG inh, AHR act)
COc1ccccc1C(=O)Nc1ccc(-c2nnn(CC(=O)NCc3ccco3)n2)cc1	AHR act 130.4 | AHR act cf 134.5 | PXR act counter 29.4
CCCNc1nc(Cl)nc(Nc2ccc(Cl)cc2)n1	AHR act 127 (no result: H9c2 TAG inh) | AHR act cf 91
COC(=O)[C@]12C[C@H](CC(=O)NCc3cccs3)C(=O)N(Cc3ccc(Cl)cc3Cl)C1=C[C@H](C1CCCC1)O[C@@H]2C	none (no result: Efflux pump inh, TbMetRS inhib, H9c2 TAG inh, AHR act)
CCOC(=O)CNC(=O)c1sc2ncnc(N3CCc4ccccc4C3)c2c1C	none (no result: SMARCA2 act, H9c2 TAG inh)
CCOC(=O)c1oc2ccccc2c1N	AHR act 82.2 | AHR act cf 122.4
Clc1ccc(-c2csc(N3CCN(c4ccccc4)CC3)n2)cc1	none
C(/C=C\c1ccco1)=NN1CCN(Cc2cccc3ccccc23)CC1	none (no result: Efflux pump inh, TbMetRS inhib, H9c2 TAG inh, AHR act)
Cc1ccc(-n2[nH]c3c4c(ccc3c2=O)C(=O)c2ccccc2C4=O)cc1	none
O=c1c2ccccc2nc2sc3ccccc3n12	AHR act 113 | AHR act cf 155 | PXR act counter 14
C#CCN(C[C@H]1[C@H](OC(=O)Nc2c(C)noc2C)[C@H](OC(=O)Nc2c(C)noc2C)CN(C(=O)OC(C)C)N1C(=O)OC(C)C)S(=O)(=O)c1ccc(C)cc1	none (no result: Efflux pump inh, TbMetRS inhib, H9c2 TAG inh, AHR act)
Cn1cc(C2(C)CCOc3ccccc32)c2ccccc21 (stereo unspecified)	none (no result: Efflux pump inh, TbMetRS inhib, H9c2 TAG inh, AHR act)
Cn1c(=O)c(-c2cc(=O)[nH][nH]2)c(O)c2ccccc21	AHR act 51 (no result: H9c2 TAG inh)
C=CCc1ccc(OCCCCN2CC(C)CC(C)C2)c(OC)c1 (stereo unspecified)	none
CC(COc1cccc(Br)c1)CN1CCC(C(O)(c2ccccc2)c2ccccc2)CC1 (stereo unspecified)	none (no result: Efflux pump inh, TbMetRS inhib, H9c2 TAG inh, AHR act)
O=c1c2ccccc2[nH]c(=S)n1CCc1ccccc1	AHR act 121.0 (no result: H9c2 TAG inh) | AHR act cf 159.0 | PXR act counter 38.2
C=CCNc1nc(=S)[nH]c2cc(OC)c(OC)cc12	AHR act 104 | AHR act cf 75 | PXR act counter 13
N#CC1=C(N)Nc2nc3ccccc3n2C1c1ccc(F)cc1 (stereo unspecified)	AHR act 94 | AHR act cf 80 | PXR act counter 62
COc1ccc(O)c(-c2cc(-c3ccc(F)cc3)n[nH]2)c1	AHR act 95.6 (no result: H9c2 TAG inh) | AHR act cf 159.0 | PXR act counter 15.0
COc1ccc(-c2nc(-c3ccc(Br)o3)no2)cc1	none
CN1[C@H](Cc2ccccc2)COc2cc(N3CCCC3)ccc2S1(=O)=O	none (no result: Efflux pump inh, TbMetRS inhib, H9c2 TAG inh, AHR act)
CC(C)(C)c1ccc(-c2nnc(SCC(=O)Nc3ccc4c(c3)OCCO4)n2-c2ccc(Cl)cc2)cc1	none (no result: Efflux pump inh, TbMetRS inhib, H9c2 TAG inh, AHR act)
COc1cccc2sc3cc(NCc4ccc(C)o4)ccc3c(=O)c12	AHR act 95.7 | AHR act cf 95.2 | PXR act counter 54.8
COC(=O)[C@]12C[C@H](CC(=O)NCC34CC5CC(CC(C5)C3)C4)C(=O)N(Cc3ccc(Cl)cc3Cl)C1=C[C@H](C(C)(C)C)O[C@@H]2C	none (no result: Efflux pump inh, TbMetRS inhib, H9c2 TAG inh, AHR act)
CCOc1ccccc1NC(=O)C1CCCC1	none (no result: Efflux pump inh, H9c2 TAG inh, AHR act)
CC(=O)c1c(C)[nH]c(C(=O)NCCC2=CCCCC2)c1C	AHR act 145.6 | AHR act cf 109.7 | PXR act counter 70.0
COc1cc(-c2cc(-c3ccc(N)cc3)[nH]c(=O)c2C#N)cc(OC)c1OC	AHR act 101.3 | AHR act cf 84.1 | PXR act counter 17.3
CCN(CC)S(=O)(=O)c1cccc(C(=O)Nc2ccc3c(c2)OCO3)c1	AHR act 165 | AHR act cf 103 | PXR act counter 134
COc1ccc(-c2cc(=O)c3cccc(CC(=O)O)c3o2)cc1	none (no result: Efflux pump inh, TbMetRS inhib, H9c2 TAG inh, AHR act)
c1ccc2c(c1)oc1c(Nc3ccc4c(c3)OCCO4)ncnc12	AHR act 95.3 (no result: H9c2 TAG inh) | AHR act cf 109.7 | PXR act counter 18.6

Screening results: PubChem, several laboratories
